Here are results for 73 compounds from ChEMBL document CHEMBL4513216, “Probing the Open Global Health Chemical Diversity Library for Multistage-Active Starting Points for Next-Generation Antimalarials” (ACS Infect Dis, 2020).

Molecules are shown by their SMILES.

The series can be described thus: Toxicity liver stage against HepG2, at 10uM. It is filed as cell-based. Also on record: test concentration 10 uM, cell line HepG2-A16-CD81EGFP. The following applies: human, HepG2-A16-CD81EGFP cells; read-out: INHIBITION
In a few lines:
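Uninfected HepG2-A16-CD81EGFP cells, 3 × 10^3 per well, 1536-well, plated on prespotted compound at 10 μM final, parasite-free screening media added to match infected plates; puromycin 10 μM positive, DMSO 0.5% negative; run in parallel with 48 h PbLuc assay at 37 °C, 5% CO2; viability by CellTiter-Glo luminescence, normalized to controls.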
Consider `COc1cc(C(=O)N2CCC(Nc3cccnc3)CC2)ccc1C`, for which the cytotoxicity at 10 µM was -134%.
The figure for `COc1ccccc1CC(C)(C)NC(=O)CN(C)C(C)C` is 3.04%; for `O=C(CCn1cncn1)N1CCCC(CO)(CCCc2ccccc2)C1` (stereo not drawn) it is 4.25%; for `CC(=O)NC1CCCN(C(=O)CCc2cccnc2)C1` (stereo not drawn) it is 19.8%.
The figure for `CCNC(=O)N1CCCCC1CCO` (stereo not drawn) is -4.27%; for `O=C(c1cnc(Nc2ccccc2)nc1)N1CCC(O)(CO)CC1` it is -0.756%.
The figure for `Cc1nc(-c2ccc(CO)cc2)cc(C2CCNCC2)n1` is 12.3%; for `c1c(CN2CCOCC2)nc2n1CCN(C1CCOCC1)C2` it is 0.997%.
Turning to `CCCS(=O)(=O)CCSc1cccc(C#N)c1`, the cytotoxicity at 10 µM was -3.85%.
In the case of `O=C1OCCCN1Cc1nc(-c2ccc(N3CCCCC3)cc2)no1` it was 7.04%; in that of `N#CC1(NC(=O)COC(=O)Cc2cc(Cl)c3c(c2)OCCO3)CCCC1`, 0.935%.
In the case of `Cc1cc(C)c(C(=O)N2CCOC(CCN(C)C)C2)o1` (stereo not drawn) it was -1.92%.
Consider `CC(C)N(C)Cc1cnc2n1CCN(C(=O)Cc1cccs1)C2C` (stereo not drawn), for which the cytotoxicity at 10 µM amounted to 7.86%.
In the case of `CN(CCCOc1ccccc1)C(=O)CN1CCc2cncnc2C1` it was -2.06%; in that of `CN1CCN(C(=O)c2cnsn2)c2cc(F)ccc21`, -9.03%.
The figure for `O=C(c1ccc2c(c1)[nH]c(=O)n2C1CCC(O)CC1)N1CCOCC1` (stereo not drawn) is -41.4%; for `Cc1nc(CN(C)C(=O)Nc2cnn(CC3CCCO3)c2)cs1` (stereo not drawn) it is 5.53%; for `NC(=O)NC(=O)CCN(Cc1ccccc1)CC1CCOCC1` it is -1.86%.
For `c1ccc(COC[C@@H]2CCC[C@@]23CNCCO3)nc1`, the cytotoxicity at 10 µM is -105%.
In the case of `C/C=C(\C)CN1C[C@@H](NC(=O)c2ccc(O)c(Cl)c2)C[C@H]1C(=O)NCC` it was 9.23%.
The figure for `COc1ccccc1C(=O)NCCCN1CCCC1C(=O)N(C)C` (stereo not drawn) is -2.94%; for `Cc1nc(Cn2c3c(ccc2=O)CC(NC(C)C)CC3)cs1` (stereo not drawn) it is 6.39%; for `Fc1ccc(CN2CCC3(CC2)CCN(c2ncccn2)CC3)cc1` it is -73.7%.
The figure for `CCOc1c(Br)cc(/C=C/c2ncc(C(=O)O)s2)cc1OC` is -1.26%; for `Cc1cc(C)nc(C2CCCNC2)n1` (stereo not drawn) it is 9.85%.
Consider `Cc1cccnc1CN1CCN(C(=O)CCn2ccc(=O)[nH]c2=O)CC1`, for which the cytotoxicity at 10 µM was determined as 1.99%.
Consider `CC(C)CCCNC(=O)Nc1ccc(C(N)=O)c(Cl)c1`, for which the cytotoxicity at 10 µM stood at 4.69%.
In the case of `CC(=O)NCCOc1c(Cl)cccc1Cl` it was -8.87%.
The figure for `CN1CCCC(c2cccc(-c3cccc(F)c3)n2)C1` (stereo not drawn) is -2.4%; for `COCCN1CCN(Cc2nc(-c3ccoc3)no2)CC1` it is 16%.
In the case of `CCN(C(=O)CCc1ccc2[nH]ccc2c1)C1CC(=O)NC1=O` (stereo not drawn) it was -8.96%.
Regarding `CCOCC(O)CN1CCN(C(=O)c2ccnc(N(C)C)c2)CC1` (stereo not drawn), the cytotoxicity at 10 µM is -3.47%.
Regarding `Cc1c[nH]nc1C1CCCN1Cc1ncc[nH]1` (stereo not drawn), the cytotoxicity at 10 µM worked out at 4.99%.
As for `Cc1cc(NC(=O)CN2CCCCC2Cn2nc(C)nc2C)on1` (stereo not drawn), the cytotoxicity at 10 µM is -2.19%.
Turning to `CCc1ncc2c(n1)CN(CC(O)COc1ccc(C#N)cc1)CC2` (stereo not drawn), the cytotoxicity at 10 µM is -7.65%.
As to `CN(C)S(=O)(=O)N1C[C@H]2CC[C@@H](C1)N(Cc1ccc3[nH]ccc3c1)C2`, the cytotoxicity at 10 µM was found to be 3.07%.
The figure for `CC(CCS(C)(=O)=O)NC(=O)NCc1ccc2c(c1)CCC2` (stereo not drawn) is -143%; for `CCCN1CCN(S(=O)(=O)c2ccccc2OC)[C@H]2CS(=O)(=O)C[C@H]21` it is -3.56%.
Consider `CN(C)C(=O)CN1CCC2(COCc3cnc(-c4cccnc4)nc32)C1` (stereo not drawn), for which the cytotoxicity at 10 µM was -115%.
With `CCc1cnc(N)nc1NCCCn1cc(Cl)cn1`, the cytotoxicity at 10 µM was 3.5%.
Turning to `CN1CCC(Cc2noc(CC3CC3)n2)CC1`, the cytotoxicity at 10 µM was -9.96%.
With `COc1ccc(-c2nnc(SCC(=O)NCC(C)C)[nH]2)c(OC)c1`, the cytotoxicity at 10 µM was -6.73%.
Consider `Cc1ccc(C(C)C(=O)N2CCCN(Cc3cscn3)CC2)cc1` (stereo not drawn), for which the cytotoxicity at 10 µM is -5.31%.
With `CCc1ncc(C(=O)N2CCC(Nc3ccc(C)nn3)CC2)s1`, the cytotoxicity at 10 µM is -7.94%.
In the case of `CN1CCN(C[C@@H]2CN(C(=O)CCc3cn[nH]c3)C[C@@H]2CO)CC1` it was -0.973%; in that of `CCCc1cnc(C)nc1N1CCC(Cc2ccc(CO)cc2)C1` (stereo not drawn), -2.36%; in that of `Cn1cc(-c2ncc3c(c2C(=O)O)CCN(CC2CC2)C3)cn1`, -104%.
In the case of `COCCOc1cccc(CNC(=O)CN2CCN(C)CC2C)c1` (stereo not drawn) it was -4.07%; in that of `CCn1nnnc1-c1cccc(NC(=O)CCn2cc(C)cn2)c1`, 1.66%; in that of `COc1ccccc1-c1cc(C(=O)N(C)C)c2cnn(C)c2n1`, 10.6%.
In the case of `CC(=O)N1CCCC2(CCN(C(=O)c3ccc(Cl)c(C(F)(F)F)c3)C2)C1` (stereo not drawn) it was -74.4%; in that of `N#CCCCS(=O)(=O)NC1(c2ccc(F)cc2)CC1`, 2.9%.
On to `CN1CCC(Cc2noc(CCc3nc4ccccc4nc3O)n2)CC1`, for which the cytotoxicity at 10 µM was found to be 7.23%.
In the case of `CCCN(CC(F)F)c1cc(COC)nc2ncnn12` it was -3.22%; in that of `CN(CCC#N)C(=O)CN1CCCC1c1ccsc1` (stereo not drawn), -5.26%; in that of `Cn1nnn(-c2ccc(NS(=O)(=O)c3ccc(F)c(Cl)c3)cc2)c1=O`, -4.57%.
In the case of `Cc1ccccc1CC(=O)N1CCCn2cncc2C1` it was -1.1%; in that of `Cc1cc(C(=O)N2CCN(c3nc4c(C)cccc4s3)CC2)no1`, 12.1%.
For `COCCCS(=O)(=O)N1CCN(c2cccc(O)c2)CC1`, the cytotoxicity at 10 µM is 4.42%.
The figure for `CCc1nc(C2CCCN2C(=O)CCc2ccc3c(c2)OCO3)no1` (stereo not drawn) is -4.62%; for `OC1(CNCc2noc(Cc3ccccc3)n2)CCCNC1` (stereo not drawn) it is 5.19%; for `Cc1nc[nH]c1CN(Cc1ccccc1)C1CC(C)(C)NC(C)(C)C1` it is 0.968%.
In the case of `CSCCC1c2nc[nH]c2CCN1Cc1ccnc2ccccc12` (stereo not drawn) it was 13.2%.
Turning to `Cc1nc(NCc2noc(C3CCCO3)n2)c2ccsc2n1` (stereo not drawn), the cytotoxicity at 10 µM amounted to 49.9%.
In the case of `COc1c(CNCc2ccc(N3CCOCC3)cc2)c(C)nn1C` it was 2.1%; in that of `CC(C)c1cccc(N2CCCC3(CCC(=O)N(C4CC4)C3)C2)n1` (stereo not drawn), -5.01%; in that of `O=C(Cc1ccccc1)N1CC(=O)N(Cc2ccco2)CC(O)C1` (stereo not drawn), -4.05%.
Turning to `Cc1cccc(CN2C[C@@H]3COC[C@]3(COCC(=O)N(C)C)C2)n1`, the cytotoxicity at 10 µM is -1.95%.
On to `Cc1nc(C(C)NC(=O)NCc2nccn2CC(C)C)cs1` (stereo not drawn), for which the cytotoxicity at 10 µM is -20.7%.
The figure for `Cc1cc(C)n(CC2CCCN2C(=O)c2cnccn2)n1` (stereo not drawn) is 6.41%.
With `CN(C)c1ncccc1CNC(=O)N1CCCC1CN1CCCCC1` (stereo not drawn), the cytotoxicity at 10 µM is -0.986%.
As for `COc1c(CNCCNC(=O)c2ccco2)c(C)nn1C`, the cytotoxicity at 10 µM was -5.92%.
As for `Cc1c(Cl)cccc1NC(=O)CCNc1ccc(C#N)cn1`, the cytotoxicity at 10 µM is -0.106%.
